Where a SMILES comes first, the peptide text is derived from it. [ ]: non-standard residue; d: D form. d2Nal = N[C@H](Cc1ccc2ccccc2c1)C(=O)O; Nle = CCCC[C@H](N)C(=O)O Bounds are passed on as bounds.

In assay [1] the target is T1, Melanocyte-stimulating hormone receptor (Homo sapiens, UniProt Q01726). In words: Maximal effect on human melanocortin 1 receptor expressing HEK 293 cells. The class given is functional, cell-based. As to conditions: HEK293; call rule not given here. The gist of the method:
(§1)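 HEK293 cells transfected with human MCRs, grown in MEM with 10% FBS, seeded 48 h before at 100 000 cells/well. Stopped with ice-cold Tris/EDTA, boiled 15 min, centrifuged; cAMP in supernatant measured by competitive binding kit. EC50 and maximal response by nonlinear least-squares fit.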
Target sequence in this assay (Q01726 whole entry, looked up): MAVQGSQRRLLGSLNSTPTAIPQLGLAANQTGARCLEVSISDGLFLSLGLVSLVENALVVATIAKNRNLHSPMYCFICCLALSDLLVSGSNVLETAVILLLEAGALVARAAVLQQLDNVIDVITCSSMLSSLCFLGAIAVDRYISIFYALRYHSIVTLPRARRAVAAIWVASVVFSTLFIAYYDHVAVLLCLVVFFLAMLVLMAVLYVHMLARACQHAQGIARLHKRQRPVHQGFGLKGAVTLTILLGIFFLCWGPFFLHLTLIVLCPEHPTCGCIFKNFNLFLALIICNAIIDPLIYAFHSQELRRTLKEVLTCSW

The target in assay [2] is T2, Melanocortin receptor 3 (Homo sapiens, UniProt P41968). In words: Maximal effect on human melanocortin 3 receptor expressing HEK 293 cells. The note with it: HEK293. It counts as functional, cell-based. The essentials: as §1
T2 sequence (P41968 whole entry): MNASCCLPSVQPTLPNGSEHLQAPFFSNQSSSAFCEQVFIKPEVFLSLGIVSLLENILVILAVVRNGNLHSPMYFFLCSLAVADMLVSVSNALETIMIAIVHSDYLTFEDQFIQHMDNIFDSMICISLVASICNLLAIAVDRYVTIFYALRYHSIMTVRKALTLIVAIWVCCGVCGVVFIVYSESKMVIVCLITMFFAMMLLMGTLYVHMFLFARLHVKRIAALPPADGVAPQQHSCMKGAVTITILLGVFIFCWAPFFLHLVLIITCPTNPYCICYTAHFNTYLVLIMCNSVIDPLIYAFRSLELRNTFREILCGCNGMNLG
Assay [3] addresses T3, Melanocortin receptor 5 (Homo sapiens, UniProt P33032). As to the kind of experiment: Maximal effect on human melanocortin 5 receptor expressing HEK 293 cells. It counts as functional, cell-based. The note with it: HEK293. The gist of the method: as §1
Assay [4] deals with T4, Melanocortin receptor 4 (Homo sapiens, UniProt P32245). The note with it: HEK293.
T4 sequence (P32245 whole entry): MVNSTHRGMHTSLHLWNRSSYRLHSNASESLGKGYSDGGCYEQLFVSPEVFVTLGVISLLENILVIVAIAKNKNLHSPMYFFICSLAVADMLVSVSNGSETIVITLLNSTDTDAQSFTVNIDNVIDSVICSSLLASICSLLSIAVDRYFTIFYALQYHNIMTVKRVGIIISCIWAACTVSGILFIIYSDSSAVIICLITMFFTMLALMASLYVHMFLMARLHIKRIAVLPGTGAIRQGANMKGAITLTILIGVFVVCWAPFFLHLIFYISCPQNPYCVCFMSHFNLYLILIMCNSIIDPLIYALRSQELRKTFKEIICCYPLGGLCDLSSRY
The target of assay [5] is T2, Melanocortin receptor 3. The class given is cell-based, HEK293.
In assay [6] the target is T4, Melanocortin receptor 4. The class given is cell-based, HEK293.
The target of assay [7] is T3, Melanocortin receptor 5. It counts as cell-based, HEK293.
In assay [8] the target is T1, Melanocyte-stimulating hormone receptor. It counts as cell-based, HEK293.
Target sequence in this assay (Q01726 whole entry): as the sequence (Q01726 whole entry, looked up) above
For assay [9] the target is unchanged. In words: Effective concentration for intracellular cAMP accumulation in human melanocortin 1 receptor expressing HEK 293 cells; (N = 4). It counts as functional, cell-based, HEK293. The essentials:
as §1
For orientation: Changes in cAMP serve as a functional read-out for many G protein-coupled receptors.
Target sequence in this assay (Q01726 whole entry): as the sequence (Q01726 whole entry, looked up) above

Assay [10] has as its target T2, Melanocortin receptor 3. In words: Effective concentration for intracellular cAMP accumulation in human melanocortin 3 receptor expressing HEK 293 cells; (N = 4). The class given is functional, cell-based, HEK293. The gist of the method:
as §1

Assay [11] concerns the target T4, Melanocortin receptor 4. As to the kind of experiment: Effective concentration for intracellular cAMP accumulation in human melanocortin 4 receptor expressing HEK 293 cells; (N = 4). It counts as functional, cell-based, HEK293.
Assay [12] concerns the target T3, Melanocortin receptor 5. As to the kind of experiment: Effective concentration for intracellular cAMP accumulation in human melanocortin 5 receptor expressing HEK 293 cells; (N = 4). The class given is functional, cell-based, HEK293. The essentials:
as §1

Assay [13] has as its target T3, Melanocortin receptor 5. As to the kind of experiment: Effective concentration for intracellular cAMP accumulation in human melanocortin 5 receptor expressing HEK 293 cells; (N = 4), No activity. It counts as functional, cell-based. The note with it: hek293. The essentials:
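HEK293 cells transfected with human MCRs, grown in MEM with 10% FBS, seeded 48 h before at 100 000 cells/well. Preincubated 1 min at 37 °C in EBSS with IBMX, then exposed 3 min at 37 °C to peptide (10^-10 to 10^-5 M). Stopped with ice-cold Tris/EDTA, boiled 15 min, centrifuged; cAMP in supernatant measured by competitive binding kit. EC50 and maximal response by nonlinear least-squares fit.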

T3 sequence (P33032 whole entry): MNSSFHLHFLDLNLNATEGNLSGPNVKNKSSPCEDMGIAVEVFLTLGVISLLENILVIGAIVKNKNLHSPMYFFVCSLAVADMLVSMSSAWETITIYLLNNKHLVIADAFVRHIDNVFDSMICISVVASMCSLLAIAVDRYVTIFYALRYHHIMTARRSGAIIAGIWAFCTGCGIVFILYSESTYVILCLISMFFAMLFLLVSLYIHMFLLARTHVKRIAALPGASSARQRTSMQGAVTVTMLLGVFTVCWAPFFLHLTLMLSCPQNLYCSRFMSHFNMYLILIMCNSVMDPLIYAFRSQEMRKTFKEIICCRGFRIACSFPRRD

With `CCCC[C@H](NC(=O)[C@@H](NC(=O)[C@@H](N)Cc1ccc(O)cc1)C(C)C)C(=O)NCC(=O)N1CCC[C@H]1C(=O)N[C@@H](Cc1ccccc1)C(=O)N[C@@H](CCCN=C(N)N)C(=O)N[C@H](Cc1ccc2ccccc2c1)C(=O)N[C@@H](CC(=O)O)C(=O)N[C@@H](CCCN=C(N)N)C(=O)N[C@@H](Cc1ccccc1)C(=O)NCC(=O)O`, the Maximal effect in [1] turned out to be 120%; in [2] it was 28%; in assay [3], 46%; in assay [4] it was 14%.

Regarding `CCCC[C@H](NC(=O)[C@@H](NC(=O)[C@@H](N)Cc1ccc(O)cc1)C(C)C)C(=O)NCC(=O)N[C@@H](Cc1cnc[nH]1)C(=O)N[C@H](Cc1ccc2ccccc2c1)C(=O)N[C@@H](CCCNC(=N)N)C(=O)N[C@H](Cc1ccccc1)C(=O)N[C@@H](CC(=O)O)C(=O)N[C@@H](CCCNC(=N)N)C(=O)N[C@@H](Cc1ccccc1)C(=O)NCC(N)=O` (H-YV[Nle]GH[d2Nal]R[dF]DRFG-NH2), the half-maximal inhibitory concentration (IC50) was determined as 6 nM in assay [5], 20 nM in assay [6], 3.3 nM in assay [7] and 0.16 nM in [8]. The concentration giving a half-maximal response (EC50) in [9] is 1.5 nM; in assay [10], 951 nM; in assay [11], 2700 nM; in assay [12], 490 nM.

With `CCCC[C@H](NC(=O)[C@@H](NC(=O)[C@@H](N)Cc1ccc(O)cc1)C(C)C)C(=O)NCC(=O)N[C@@H](Cc1c[nH]cn1)C(=O)N[C@@H](Cc1ccccc1)C(=O)N[C@@H](CCCN=C(N)N)C(=O)N[C@@H](Cc1c[nH]c2ccccc12)C(=O)N[C@@H](CC(=O)O)C(=O)N[C@@H](CCCN=C(N)N)C(=O)N[C@@H](Cc1ccccc1)C(=O)NCC(=O)O`, in assay [4], the Maximal effect was 100%.

Compound `CCCC[C@H](NC(=O)[C@@H](NC(=O)[C@@H](N)Cc1ccc(O)cc1)C(C)C)C(=O)NCC(=O)N[C@@H](Cc1c[nH]cn1)C(=O)N[C@@H](Cc1ccccc1)C(=O)N[C@@H](CCCN=C(N)N)C(=O)N[C@@H](Cc1c[nH]c2ccccc12)C(=O)N[C@@H](CC(=O)O)C(=O)N[C@@H](CCCN=C(N)N)C(=O)N[C@@H](Cc1ccccc1)C(=O)NCC(N)=O` gave an IC50 in assay [6] of 64 nM.

On to `CCCC[C@H](NC(=O)[C@@H](NC(=O)[C@@H](N)Cc1ccc(O)cc1)C(C)C)C(=O)NCC(=O)N[C@@H](Cc1c[nH]cn1)C(=O)N[C@H](Cc1ccccc1)C(=O)N[C@@H](CCCN=C(N)N)C(=O)N[C@H](Cc1ccc2ccccc2c1)C(=O)N[C@@H](CC(=O)O)C(=O)N[C@@H](CCCN=C(N)N)C(=O)N[C@@H](Cc1ccccc1)C(=O)NCC(N)=O`, for which the IC50 in [5] was found to be 6 nM; in assay [6], 6 nM; in assay [7], 5 nM; in assay [8] it was 0.7 nM. Further, the figures for the EC50 in assay [9], in assay [11] and in [12] were 2 nM, 36 nM and 200 nM, respectively.

Take `CCCC[C@H](NC(=O)[C@@H](NC(=O)[C@@H](N)Cc1ccc(O)cc1)C(C)C)C(=O)NCC(=O)N1CCC[C@H]1C(=O)N[C@@H](Cc1ccccc1)C(=O)N[C@@H](CCCN=C(N)N)C(=O)N[C@H](Cc1ccc2ccccc2c1)C(=O)N[C@@H](CC(=O)O)C(=O)N[C@@H](CCCN=C(N)N)C(=O)N[C@@H](Cc1ccccc1)C(=O)NCC(N)=O`: the IC50 in assay [5] stood at 32 nM; in assay [7], 650 nM. Besides, the EC50 in assay [10] was 13 nM; in assay [12] it was 250 nM.

Turning to `CCCC[C@H](NC(=O)[C@@H](NC(=O)[C@@H](N)Cc1ccc(O)cc1)C(C)C)C(=O)NCC(=O)N1CCC[C@H]1C(=O)N[C@H](Cc1ccc2ccccc2c1)C(=O)N[C@@H](CCCN=C(N)N)C(=O)N[C@H](Cc1ccc2ccccc2c1)C(=O)N[C@@H](CC(=O)O)C(=O)N[C@@H](CCCN=C(N)N)C(=O)N[C@@H](Cc1ccccc1)C(=O)NCC(N)=O`, the IC50 came to 3 nM in [5], 4 nM in assay [6], 2 nM in assay [7] and 2 nM in assay [8]. For the same compound, the concentration giving a half-maximal response (EC50) in [9] was 2 nM; in assay [10], 11 nM; in assay [11], 3.3 nM; in [13], “Not Active”.

Compound `CCCC[C@H](NC(=O)[C@@H](NC(=O)[C@@H](N)Cc1ccc(O)cc1)C(C)C)C(=O)NCC(=O)N[C@@H](Cc1c[nH]cn1)C(=O)N[C@H](Cc1ccccc1)C(=O)N[C@@H](CCCN=C(N)N)C(=O)N[C@H](Cc1c[nH]c2ccccc12)C(=O)N[C@@H](CC(=O)O)C(=O)N[C@@H](CCCN=C(N)N)C(=O)N[C@@H](Cc1ccccc1)C(=O)NCC(N)=O` had an IC50 in assay [6] of 17 nM. In assay [11], this compound showed a 50% effective concentration (EC50) of 29 nM.

With `CCCC[C@H](NC(=O)[C@@H](NC(=O)[C@@H](N)Cc1ccc(O)cc1)C(C)C)C(=O)NCC(=O)N[C@H](Cc1ccc2ccccc2c1)C(=O)N[C@@H](Cc1ccccc1)C(=O)N[C@@H](CCCN=C(N)N)C(=O)N[C@@H](Cc1c[nH]c2ccccc12)C(=O)N[C@@H](CC(=O)O)C(=O)N[C@@H](CCCN=C(N)N)C(=O)N[C@@H](Cc1ccccc1)C(=O)NCC(N)=O`, the IC50 was 3000 nM in assay [5] (hek293), 1990 nM in [6] (hek293) and 1000 nM in assay [7] (hek293). Besides, the EC50 in assay [10] (hek293) was over 10000 nM; in [11] (hek293) it was over 10000 nM; in [12] (hek293), 870 nM.

As a reminder, the IC50 is the concentration that inhibits the measured activity by half. A lower IC50 goes with higher potency. What is called EC50 is the concentration giving half of the maximal effect. The low end stands for greater potency, the high end for weaker potency.

The values are drawn from ChEMBL document CHEMBL1144443, “Novel 3D pharmacophore of alpha-MSH/gamma-MSH hybrids leads to selective human MC1R and MC3R analogues” (J Med Chem, 2005).
